# Test: Toxicity liver stage against HepG2, at 10uM
# Type: cell-based
# Parameters: test concentration 10 uM, cell line HepG2-A16-CD81EGFP
# Conditions: human, HepG2-A16-CD81EGFP cells; read-out: INHIBITION
# Summary of the method: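 Uninfected HepG2-A16-CD81EGFP cells, 3 × 10^3 per well, 1536-well, plated on prespotted compound at 10 μM final, parasite-free screening media added to match infected plates; puromycin 10 μM positive, DMSO 0.5% negative; run in parallel with 48 h PbLuc assay at 37 °C, 5% CO2; viability by CellTiter-Glo luminescence, normalized to controls.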
row,Structure (SMILES),cytotoxicity at 10 µM
1,O=C(c1ccc(C(F)(F)F)cc1)C1CCCN(C(=O)Cn2cnnn2)C1 (configuration not stated),-5.34%
2,O=C(CCNc1ncccn1)Nc1ccc(Cn2cncn2)cc1,2.5%
3,Cc1cccnc1NC(=O)C1CSc2ncc(C)c(=O)n2C1 (configuration not stated),-1.62%
4,CC(C)(C)CC(=O)NCCn1ccc(-c2ccncc2)n1,-3.4%
5,O=C(NCC1CC1)C1CCC2(CCN(C(=O)c3ccoc3)CC2)O1 (configuration not stated),4.97%
6,Cc1nnc(N2C[C@@H]3CCCO[C@@H]3[C@H](N(C)C)C2)s1,17.5%
7,O=C1NC2(CCN(C(=O)Cc3ccsc3)CC2)CC1c1ccccc1 (configuration not stated),-2.04%
8,CN1CC(=O)N(c2cccc(F)c2)CC12CCN(Cc1ccccn1)C2 (configuration not stated),2.49%
9,COc1ccc(OC)c(NC(=O)N2CCCC2c2ccco2)c1 (configuration not stated),-6.57%
10,C[C@@H]1C[C@@H]2CCN(C(=O)c3cnccn3)C[C@H]2O1,-10.6%
11,CCN(CC)C(=O)CCn1ncc2c(Cl)cccc21,12.4%
12,CS(=O)(=O)N1CCc2ccc(C(=O)N3CCn4ncnc4C3)cc21,-7.79%
13,Cc1nc(N2CCOCC2)sc1C(=O)NCC(C)(C)N1CCCCC1,5.7%
14,Cc1nc(-c2ccc(CNS(=O)(=O)N(C)C)cc2)ccc1C(N)=O,-8.53%
15,Cc1cc2n(n1)[C@@H](C(F)(F)F)C[C@@H](C1CCN(C(=O)C3CC3)CC1)N2,-41%
16,CCn1ccc(C(=O)N2CCCC2(C)c2nc(C)cc(N(C)C)n2)n1 (configuration not stated),-7.56%
17,O=c1[nH]c(N2CCOCC2)nc2c1CN(Cc1cccnc1)CC2,12.3%
18,Cc1cc(C2CCN(C(=O)c3cnn(C)c3)CC2)ccn1,-17.8%
19,CN1CCCC(c2cccc(CCC(N)=O)n2)C1 (configuration not stated),2.9%
20,CN1CCCC[C@@H]2[C@H]1[C@@H](c1ccccc1)CCN2C(=O)c1ccncc1,-13%
21,O=C(NCCNC(=O)C1CCN(CC(F)(F)F)CC1)c1ccoc1,5.09%

row,Structure (SMILES),cytotoxicity at 10 µM
1,Cc1ccc(S(=O)(=O)NCc2[nH]ncc2Br)cc1C,5.23%
2,COCCN1CCN(CC(=O)NC2(C#N)CCCC2)CC1C (configuration not stated),10.7%
3,CCCS(=O)(=O)CCN1CCN(C(C#N)c2ccccc2)CC1 (configuration not stated),-5.02%
4,Cc1ncc2c(n1)CN(Cc1nc(-c3ccsc3)oc1C)CC2,1.97%
5,CC(C)OCCC(=O)NCC(O)c1c(F)cccc1F (configuration not stated),-6.51%
6,CC(C)n1cnnc1CNC(=O)c1cnc2ccccc2n1,7.01%
7,CCc1ccc(O)c(C(=O)N2CCN(CC(=O)N3CCCCC3)CC2)c1,9.06%
8,COC(=O)c1ccc(N(C(=O)c2cccnc2C)C(C)C)c(C)c1,-8.58%
9,CCN(CC1CCOC1)C(=O)NCc1ccc(-n2cncn2)nc1 (configuration not stated),0.0529%
10,CC(c1cccnc1)N1CCN(C(=O)NCc2cnn(C)c2)CC1 (configuration not stated),-2.38%
11,O=C(Cc1ccc2c(c1)CCO2)Nc1cccnc1-n1cncn1,3.94%
12,CCc1ncc2c(n1)CN(CCCOc1ccc(C#N)cc1)CC2,16.4%
13,NC(=O)c1ccc(CNC2CCCSC2)cc1 (configuration not stated),-9.44%
14,CCc1noc(CN(C)CCC(=O)Nc2ccc(Cl)cc2)n1,2.78%
15,CC(C)C(O)CNC(=O)Nc1cnn(C(C)C)c1 (configuration not stated),3.57%
16,O=S(=O)(CCNCc1cccc2c1OCCO2)N1CCOCC1,-10.9%
17,N#Cc1cc(NC(=O)c2ccccc2)ccc1N1CCC(O)CC1,-9.55%
18,CNC(=O)Nc1cc(-c2ccc(Br)cc2)nn1CCO,-1.35%
19,O=C(NCCCNC(=O)c1cccc(O)c1)Nc1ccc(F)cc1F,-11%
20,COCC1CN(Cc2ccncc2)Cc2nn(C)cc21 (configuration not stated),-74.1%
21,COc1cccc(CC(=O)N2CCc3ncnc(NC(C)C)c3CC2)c1,6.56%

row,Structure (SMILES),cytotoxicity at 10 µM
1,CNc1nccc(-c2cnc3sc(C)c(C)n3c2=O)n1,-2.78%
2,O=c1c(-c2ccnc(N3CCC[C@H]3CO)n2)cnc2sccn12,-6.3%
3,CN(CCO)c1ncc(-c2ccc(NC(=O)[C@@H]3CCCCN3)cc2)cn1,0.609%
4,Cc1noc2ncnc(N3CCC(O)(Cn4ccnc4)CC3)c12,0.648%
5,COCCn1ccnc1-c1[nH]cnc1C,-18.4%
6,COC(=O)NCC(=O)N(C)CC1Cc2ccccc2CN1C (configuration not stated),-6.24%
7,COc1cccc(CC2CN(C3CC(C)(C)NC(C)(C)C3)CCO2)c1 (configuration not stated),-91.7%
8,COCCNC(=O)c1cc(S(=O)(=O)N2CCCCC2)cs1,-8.94%
9,NC(=O)c1c[nH]nc1NC(=O)c1cccc(Cl)c1,-2.39%
10,c1ccc2oc(CN3CCCC3Cn3cncn3)nc2c1 (configuration not stated),-17.2%
11,CCC(NC(=O)COC)c1ccccc1OCC(=O)N1CCCC1 (configuration not stated),-6.39%
12,c1cncc(COc2ccccc2CNC2CCc3ncnn3C2)c1 (configuration not stated),-3.69%
13,Cc1cnn(CCNCc2csc(-c3ccco3)n2)c1,-5.28%
14,Cc1nc(CSCCC(=O)NCc2ccncc2)cs1,-15.6%
15,OC(CN1CCC(c2ccn[nH]2)CC1)c1cc(F)ccc1F (configuration not stated),-12.3%
16,O=C(c1cc2c(F)cccc2[nH]1)N1CCCCC1Cn1cccn1 (configuration not stated),-7.95%
17,CCc1nc(C2CCCN2Cc2cnc(C)cn2)no1 (configuration not stated),-14.6%
18,CC(C)C1CCCN1CCCc1nc(-c2cccs2)no1 (configuration not stated),-16%
19,O=C1COc2c(cccc2C(=O)N2CCCC(n3cccn3)C2)N1 (configuration not stated),-13.8%
20,Cc1ccc(N2CCCC(NCC3=Cc4ccccc4OC3)C2)nn1 (configuration not stated),-10.2%
21,O=C(CCNC(=O)c1ccoc1)Nc1cccc(F)c1,-8.63%

row,Structure (SMILES),cytotoxicity at 10 µM
1,Cc1cc(C)n(CC2CCCN2C(=O)CCCc2ccccn2)n1 (configuration not stated),-0.395%
2,O=C(Cc1ccc2c(c1)CCO2)N1CCN(c2cnccn2)CC1,-11.3%
3,O=C(COCc1ccccc1Cl)N1CCCC(n2cccn2)C1 (configuration not stated),10%
4,CNC(=O)[C@@H]1CN(C(=O)CCOC)C[C@H]1c1ccnc(N2CCCC2)n1,-3.43%
5,C[C@@H](NC(=O)c1ccc(Cl)cc1)c1onc(-c2cccnc2)c1C(=O)O,-1.6%
6,O=C1CC2(CCCNC2)C(=O)N1Cc1cccc(Cl)c1 (configuration not stated),-1.19%
7,O=C(CC1CC1)N[C@@H]1CN(Cc2cccnc2)C[C@@H]2CCCO[C@@H]21,-0.995%
8,c1cnc(N2CCOCC3(CCCN(CC4CCOCC4)C3)C2)nc1 (configuration not stated),-8.95%
9,Cn1cc(CN2C[C@@H](NC(=O)c3cscn3)[C@H]3OCCC[C@H]32)cn1,-11.7%
10,CCN1C(=O)C(c2ccccc2)CC12CCN(Cc1cccnc1)CC2 (configuration not stated),4.65%
11,COCCN1C[C@H]2[C@@H](C1)N(Cc1cnn(C)c1)CC[C@H]2OC,8.47%
12,COCCN1C[C@@H](c2ccccc2)[C@@]2(CCN(CC(=O)N(C)C)C2=O)C1,3.11%
13,CN(C)CC(=O)N1CCCC2(CCN(c3ccccc3)C2=O)C1 (configuration not stated),-1.24%
14,CC(C)(CN)NS(=O)(=O)c1c(F)cccc1F,-8.89%
15,CC(C)N1CCO[C@H]2CN(C(=O)c3ccsc3)C[C@H]21,-72%
16,CO[C@H]1CCN(S(=O)(=O)c2cccs2)[C@H]1Cc1cccnc1,-75.5%
17,O=C(c1ccccc1)N1C[C@H]2CCC[C@@]2(COCc2ccncc2)C1,1.59%
18,CCc1c(C)[nH]c(C2(N)CCCCC2)nc1=O,-3.47%
19,COC(=O)Cn1c(=O)[nH]c2cn(-c3ccccc3)c(=O)n21,21.6%

# Reference: ChEMBL document CHEMBL4513216, “Probing the Open Global Health Chemical Diversity Library for Multistage-Active Starting Points for Next-Generation Antimalarials” (ACS Infect Dis, 2020)
